Test results: ChEMBL document CHEMBL1142136, “Contribution of target gene mutations and efflux to decreased susceptibility of Salmonella enterica serovar typhimurium to fluoroquinolones and other antimicrobials” (2007)

What was measured:
Assay type in all cases: functional, Salmonella enterica subsp. enterica serovar Typhimurium
Salmonella typhimurium [1] = experiment: Antimicrobial activity against Salmonella enterica serovar Typhimurium CS3 tolC::Kan with GyrA S83F, D87N, parC S80I mutation
Method in brief: (§1)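 MICs measured by broth microdilution on the Sensititre automated system and interpreted by CLSI broth microdilution standards. Ciprofloxacin was also tested by agar dilution, widening the range to 0.0075–128 μg/ml. Quality control strains were E. coli ATCC 25922 and 35218, E. faecalis ATCC 29212, S. aureus ATCC 29213 and P. aeruginosa ATCC 27853.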

Salmonella typhimurium [2] = experiment: Antimicrobial activity against Salmonella enterica serovar Typhimurium S21-4 tolC::Kan with GyrA S83F, ParC S80I mutation; method in brief: as §1
Salmonella typhimurium [3] = experiment: Antimicrobial activity against Salmonella enterica serovar Typhimurium S21-1 GyrA S83F mutant; method in brief: as §1
Salmonella typhimurium [4] = experiment: Antimicrobial activity against Salmonella enterica serovar Typhimurium S21 gyrA+; method in brief: as §1
Salmonella typhimurium [5] = experiment: Antimicrobial activity against Salmonella enterica serovar Typhimurium S21-4 gyrA+ with ParC S80I mutation; method in brief: as §1
Salmonella typhimurium [6] = experiment: Antimicrobial activity against Salmonella enterica serovar Typhimurium CHS18 gyrA+ with GyrA S38F mutation; method in brief: as §1
Salmonella typhimurium [7] = experiment: Antimicrobial activity against Salmonella enterica serovar Typhimurium CS3 gyrA+ with GyrA S83F, D87N, ParC S80I mutation; method in brief: as §1
Salmonella typhimurium [8] = experiment: Antimicrobial activity against Salmonella enterica serovar Typhimurium S21-2 with GyrA S83F, ParC S80I mutation; method in brief: as §1
Salmonella typhimurium [9] = experiment: Antimicrobial activity against Salmonella enterica serovar Typhimurium CHS38 acrAB::Kan with GyrA D87G mutation; method in brief: as §1
Salmonella typhimurium [10] = experiment: Antimicrobial activity against Salmonella enterica serovar Typhimurium S21-2 tolC::Kan with GyrA S83F, ParC S80I mutation; method in brief: as §1
Salmonella typhimurium [11] = experiment: Antimicrobial activity against Salmonella enterica serovar Typhimurium S21-2 gyrA+ with ParC S80I mutation; method in brief: as §1
Salmonella typhimurium [12] = experiment: Antimicrobial activity against Salmonella enterica serovar Typhimurium S21-1 gyrA+; method in brief: as §1
Salmonella typhimurium [13] = experiment: Antimicrobial activity against Salmonella enterica serovar Typhimurium S21-3 acrAB::Kan with GyrA S83F, ParC S80I mutation; method in brief: as §1
Salmonella typhimurium [14] = experiment: Antimicrobial activity against Salmonella enterica serovar Typhimurium S21-4 with GyrA S83F, ParC S80I mutation; method in brief: as §1
Salmonella typhimurium [15] = experiment: Antimicrobial activity against Salmonella enterica serovar Typhimurium CHS38 with GyrA D87G mutation; method in brief: as §1
Salmonella typhimurium [16] = experiment: Antimicrobial activity against Salmonella enterica serovar Typhimurium CHS18 tolC::Kan with GyrA S38F mutation; method in brief: as §1
Salmonella typhimurium [17] = experiment: Antimicrobial activity against Salmonella enterica serovar Typhimurium CHS14 gyrA+ with GyrA D87G mutation; method in brief: as §1
Salmonella typhimurium [18] = experiment: Antimicrobial activity against Salmonella enterica serovar Typhimurium S21; method in brief: as §1
Salmonella typhimurium [19] = experiment: Antimicrobial activity against Salmonella enterica serovar Typhimurium CHS18 acrAB::Kan with GyrA S38F mutation; method in brief: as §1
Salmonella typhimurium [20] = experiment: Antimicrobial activity against Salmonella enterica serovar Typhimurium CHS18 with GyrA S38F mutation; method in brief: as §1
Salmonella typhimurium [21] = experiment: Antimicrobial activity against Salmonella enterica serovar Typhimurium GyrA S21-1 acrAB::Kan with GyrA S83F mutation; method in brief: as §1
Salmonella typhimurium [22] = experiment: Antimicrobial activity against Salmonella enterica serovar Typhimurium S21-4 acrAB::Kan with GyrA S83F, ParC S80I mutation; method in brief: as §1
Salmonella typhimurium [23] = experiment: Antimicrobial activity against Salmonella enterica serovar Typhimurium CHS14 acrAB::Kan with GyrA D87G mutation; method in brief: as §1
Salmonella typhimurium [24] = experiment: Antimicrobial activity against Salmonella enterica serovar Typhimurium CHS38 gyrA+ with GyrA D87G mutation; method in brief: as §1
Salmonella typhimurium [25] = experiment: Antimicrobial activity against Salmonella enterica serovar Typhimurium S21 acrAB::Kan
Method in brief: (§2)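 MICs by automated broth microdilution panels, interpreted to CLSI broth microdilution standards. Ciprofloxacin additionally tested by agar dilution across 0.0075 to 128 μg/ml. Quality control strains: E. coli ATCC 25922 and 35218, Enterococcus faecalis ATCC 29212, S. aureus ATCC 29213, P. aeruginosa ATCC 27853. Test strains are kanamycin-marked deletion mutants of ground-beef isolate S21.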

Salmonella typhimurium [26] = experiment: Antimicrobial activity against Salmonella enterica serovar Typhimurium S21-3 tolC::Kan with GyrA S83F, ParC S80I mutation; method in brief: as §1
Salmonella typhimurium [27] = experiment: Antimicrobial activity against Salmonella enterica serovar Typhimurium CS1 tolC::Kan with GyrA S83F, D87N, ParC S80I mutation; method in brief: as §1
Salmonella typhimurium [28] = experiment: Antimicrobial activity against Salmonella enterica serovar Typhimurium CS1 acrAB::Kan with GyrA S83F, D87N, ParC S80I mutation; method in brief: as §1
Salmonella typhimurium [29] = experiment: Antimicrobial activity against Salmonella enterica serovar Typhimurium CS1 with GyrA S83F, D87N, ParC S80I mutation; method in brief: as §1
Salmonella typhimurium [30] = experiment: Antimicrobial activity against Salmonella enterica serovar Typhimurium S21-3 with GyrA S83F, ParC S80I mutation; method in brief: as §1
Salmonella typhimurium [31] = experiment: Antimicrobial activity against Salmonella enterica serovar Typhimurium CS1 gyrA+ with GyrA S83F, D87N, ParC S80I mutation; method in brief: as §1
Salmonella typhimurium [32] = experiment: Antimicrobial activity against Salmonella enterica serovar Typhimurium S21-2 acrAB::Kan with GyrA S83F, ParC S80I mutation; method in brief: as §1
Salmonella typhimurium [33] = experiment: Antimicrobial activity against Salmonella enterica serovar Typhimurium CHS14 with GyrA D87G mutation; method in brief: as §1
Salmonella typhimurium [34] = experiment: Antimicrobial activity against Salmonella enterica serovar Typhimurium CHS14 tolC::Kan with GyrA D87G mutant; method in brief: as §1
Salmonella typhimurium [35] = experiment: Antimicrobial activity against Salmonella enterica serovar Typhimurium S21-3 gyrA+ with ParC S80I mutation; method in brief: as §1
Salmonella typhimurium [36] = experiment: Antimicrobial activity against Salmonella enterica serovar Typhimurium CS9 with GyrA S83F, D87N, ParC S80I mutation; method in brief: as §1
Salmonella typhimurium [37] = experiment: Antimicrobial activity against Salmonella enterica serovar Typhimurium CHS38 tolC::Kan with GyrA D87G mutation; method in brief: as §1
Salmonella typhimurium [38] = experiment: Antimicrobial activity against Salmonella enterica serovar Typhimurium CS9 gyrA+ with GyrA S83F, D87N, ParC S80I mutation; method in brief: as §1
Salmonella typhimurium [39] = experiment: Antimicrobial activity against Salmonella enterica serovar Typhimurium CS9 tolC::Kan with GyrA S83F, D87N, ParC S80I mutation; method in brief: as §1
Salmonella typhimurium [40] = experiment: Antimicrobial activity against Salmonella enterica serovar Typhimurium CS3 acrAB::Kan with GyrA S83F, D87N, ParC S80I mutation; method in brief: as §1
Salmonella typhimurium [41] = experiment: Antimicrobial activity against Salmonella enterica serovar Typhimurium S21 tolC::Kan; method in brief: as §2
Salmonella typhimurium [42] = experiment: Antimicrobial activity against Salmonella enterica serovar Typhimurium CS3 with GyrA S83F, D87N, ParC S80I mutation; method in brief: as §1
Salmonella typhimurium [43] = experiment: Antimicrobial activity against Salmonella enterica serovar Typhimurium S21-1 tolC::Kan with GyrA S83F mutation; method in brief: as §1
Salmonella typhimurium [44] = experiment: Antimicrobial activity against Salmonella enterica serovar Typhimurium CS9 acrAB::Kan with GyrA S83F, D87N, ParC S80I mutation; method in brief: as §1

For `C[C@H]1COc2c(N3CCN(C)CC3)c(F)cc3c(=O)c(C(=O)O)cn1c23.C[C@H]1COc2c(N3CCN(C)CC3)c(F)cc3c(=O)c(C(=O)O)cn1c23.O` [LEVOFLOXACIN], the MIC (Salmonella typhimurium [1]) was 1 µg/mL, the MIC (Salmonella typhimurium [2]) was 0.25 µg/mL and the MIC (Salmonella typhimurium [3]) was 0.5 µg/mL. The MIC (Salmonella typhimurium [4]) was 0.03 µg/mL, the MIC (Salmonella typhimurium [5]) was 2 µg/mL and the MIC (Salmonella typhimurium [6]) was 0.06 µg/mL. It also gave an MIC (Salmonella typhimurium [7]) of 0.06 µg/mL, an MIC (Salmonella typhimurium [8]) of 1 µg/mL and an MIC (Salmonella typhimurium [9]) of 0.03 µg/mL. It also gave an MIC (Salmonella typhimurium [10]) of 0.06 µg/mL, an MIC (Salmonella typhimurium [11]) of 0.25 µg/mL and an MIC (Salmonella typhimurium [12]) of 0.03 µg/mL. For the same compound, the MIC (Salmonella typhimurium [13]) was 0.12 µg/mL, the MIC (Salmonella typhimurium [14]) was over 16 µg/mL and the MIC (Salmonella typhimurium [15]) was 0.12 µg/mL. The MIC (Salmonella typhimurium [16]) was 0.03 µg/mL, the MIC (Salmonella typhimurium [17]) was 0.06 µg/mL and the MIC (Salmonella typhimurium [18]) was 0.03 µg/mL. It also gave an MIC (Salmonella typhimurium [19]) of 0.03 µg/mL, an MIC (Salmonella typhimurium [20]) of 0.25 µg/mL and an MIC (Salmonella typhimurium [21]) of 0.06 µg/mL. It also gave an MIC (Salmonella typhimurium [22]) of 0.25 µg/mL, an MIC (Salmonella typhimurium [23]) of 0.03 µg/mL and an MIC (Salmonella typhimurium [24]) of under 0.015 µg/mL. For the same compound, the MIC (Salmonella typhimurium [25]) was under 0.015 µg/mL, the MIC (Salmonella typhimurium [26]) was 0.12 µg/mL and the MIC (Salmonella typhimurium [27]) was 1 µg/mL. For the same compound, the MIC (Salmonella typhimurium [28]) was 2 µg/mL, the MIC (Salmonella typhimurium [29]) was 8 µg/mL and the MIC (Salmonella typhimurium [30]) was over 16 µg/mL. It also gave an MIC (Salmonella typhimurium [31]) of 0.06 µg/mL, an MIC (Salmonella typhimurium [32]) of 0.12 µg/mL and an MIC (Salmonella typhimurium [33]) of 0.25 µg/mL. For the same compound, the MIC (Salmonella typhimurium [34]) was under 0.015 µg/mL, the MIC (Salmonella typhimurium [35]) was 1 µg/mL and the MIC (Salmonella typhimurium [36]) was 8 µg/mL. It also gave an MIC (Salmonella typhimurium [37]) of under 0.015 µg/mL, an MIC (Salmonella typhimurium [38]) of 0.06 µg/mL and an MIC (Salmonella typhimurium [39]) of 1 µg/mL. The MIC (Salmonella typhimurium [40]) was 2 µg/mL, the MIC (Salmonella typhimurium [41]) was under 0.015 µg/mL and the MIC (Salmonella typhimurium [42]) was 8 µg/mL. It also gave an MIC (Salmonella typhimurium [43]) of 0.06 µg/mL and an MIC (Salmonella typhimurium [44]) of 2 µg/mL.
